Structures are written as SMILES.

What all share (type): functional
In experiment [1] the test system is A549. As to the kind of experiment: Antiproliferative activity against human A549 cells by sulforhodamine B assay. In short, it runs like this:
(§1)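 Cells in RPMI 1640 (25 mM HEPES, 2 mM L-glutamine, 10% heat-inactivated FBS, antibiotics) at 37 °C, 5% CO2. Seeded at 3–5 × 10³/well with graded concentrations, paclitaxel as assay control, for 72 h. TCA-fixed, stained with 0.04% SRB, dye dissolved in 10 mM Tris, A515 read. GI50 is the concentration halving absorbance versus untreated cells; three or more experiments.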

Experiment [2] in a line: Selectivity ratio of GI50 for human KB cells to GI50 for multidrug-resistant P-gp expressing human KBVIN cells. In a few lines: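 Ratio of GI50 in parental KB to GI50 in P-gp-overexpressing KB-VIN. […] KB-VIN cells were grown 7–10 days without vincristine before the assay.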
A short description of experiment [3]: Antiproliferative activity against multidrug-resistant P-gp expressing human KBVIN cells by sulforhodamine B assay. In a few lines:
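Vincristine-resistant KB subline kept in 100 nM vincristine, then grown 7–10 days without it before testing. RPMI 1640 with 10% FBS, 37 °C, 5% CO2. 3–5 × 10³ cells/well exposed 72 h to a concentration series, paclitaxel as assay control. SRB staining after TCA fixation, A515 read. GI50 is the 50% absorbance reduction versus untreated cells; three or more experiments.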

For experiment [4], the system named is DU-145. As to the kind of experiment: Antiproliferative activity against human DU145 cells by sulforhodamine B assay. In short, it runs like this:
as §1

The test system of experiment [5] is KB. As to the kind of experiment: Antiproliferative activity against human KB cells by sulforhodamine B assay. In short, it runs like this: as §1

As for `CCN1C[C@]2(C)CC[C@H](OC)[C@@]34[C@@H]5C[C@H]6[C@H](OC)[C@@H]5[C@@]5(C[C@@H]6OC)OCO[C@@]5([C@@H](OC(=O)c5cccc(C(F)(F)F)c5)[C@H]23)[C@@H]14`, the GI50 in experiment [1], in experiment [3], in experiment [4] and in experiment [5] was 10 µM in each case. The RatioGI50 in experiment [2] amounted to 10.
Regarding `CCN1C(=O)[C@]2(C)CC[C@H](OC)[C@@]34[C@@H]5C[C@H]6[C@H](OC)[C@@H]5[C@@]5(C[C@@H]6OC)OCO[C@@]5([C@@H](O)[C@@H]32)[C@@H]14`, the concentration for 50% growth inhibition (GI50) in experiment [1], in experiment [3], in experiment [4] and in experiment [5] was over 20 µM in each case. The RatioGI50 in experiment [2] is over 20.
On to `C=C1[C@@H](O)[C@]23C[C@@H]1[C@@H](OC(=O)c1ccccc1)C[C@H]2[C@@]12C4C3C[C@@H]1[C@@](C)(CC[C@H]2O)CN4CC`, for which the 50% growth inhibitory concentration (GI50) in experiment [1], in experiment [3], in experiment [4] and in experiment [5] was over 20 µM in each case. Also, the RatioGI50 in experiment [2] is over 20.
In the case of `C=C1[C@@H](O)[C@]23C[C@@H]1[C@@H](OC(=O)c1ccc(OC)cc1)C[C@H]2[C@@]12C4C3C[C@@H]1[C@@](C)(CC[C@H]2O)CN4CC`, the GI50 in experiment [1], in experiment [3], in experiment [4] and in experiment [5] was over 20 µM each time. Moreover, the RatioGI50 in experiment [2] is over 20.
As for `CCN1C(=O)[C@]2(COC(=O)c3ccccc3N)CC[C@H](OC)[C@]34C1[C@@](O)([C@@H](OC)[C@H]23)[C@@]1(O)C[C@H](OC)[C@H]2C[C@@H]4[C@@H]1[C@H]2OC`, the GI50 in experiment [1], in experiment [3], in experiment [4] and in experiment [5] was over 20 µM throughout. Also, the RatioGI50 in experiment [2] is over 20.
`CO[C@H]1[C@@H]2C[C@@H]3[C@H]1[C@](O)(C[C@@H]2OC)[C@@]1(O)C2NC(=O)[C@]4(COC(=O)c5ccccc5N)CC[C@H](OC)[C@@]23[C@@H]4[C@@H]1OC`: the GI50 in experiment [1], in experiment [3], in experiment [4] and in experiment [5] was over 20 µM throughout. The RatioGI50 in experiment [2] is reported as over 20.
For the compound `CO[C@H]1[C@@H]2C[C@@H]3[C@H]1[C@](O)(C[C@@H]2OC)[C@@]1(O)C2N=C[C@]4(COC(=O)c5ccccc5N)CC[C@H](OC)[C@@]23[C@@H]4[C@@H]1OC`, the GI50 in experiment [1], in experiment [3], in experiment [4] and in experiment [5] was over 20 µM throughout. Further, the RatioGI50 in experiment [2] is listed as over 20.
On to `C=C1[C@H]2C[C@@]3([C@@H]1OC(C)=O)[C@@H](C[C@@H]2O)[C@@]12C4[C@@H]3C[C@@H]1[C@@](C)(CC[C@@H]2O)CN4CC`, for which the 50% growth inhibitory concentration (GI50) in experiment [1], in experiment [3], in experiment [4] and in experiment [5] was over 20 µM in each case. For the same compound, the RatioGI50 in experiment [2] is reported as over 20.
`C=C1[C@H]2C[C@@]3([C@@H]1OC(C)=O)[C@@H](C[C@@H]2O)[C@@]12C4[C@@H]3C[C@@H]1[C@@](C)(CC[C@@H]2O)C[N+]4([O-])CC` (stereo not given in full): the concentration for 50% growth inhibition (GI50) in experiment [1], in experiment [3], in experiment [4] and in experiment [5] was over 20 µM each time. Moreover, the RatioGI50 in experiment [2] was over 20.
Take `C=C1[C@H]2C[C@@]3([C@@H]1OC(C)=O)[C@@H](C[C@@H]2OC(C)=O)[C@@]12C4[C@@H]3C[C@@H]1[C@@](C)(CC[C@@H]2O)CN4CC`: the concentration for 50% growth inhibition (GI50) in experiment [1], in experiment [3], in experiment [4] and in experiment [5] was over 20 µM each time. Besides, the RatioGI50 in experiment [2] is reported as over 20.
With `C=C1[C@H]2C[C@@]3([C@@H]1O)[C@@H](C[C@@H]2O)[C@@]12C4[C@@H]3C[C@@H]1[C@@](C)(CC[C@@H]2OC(C)=O)CN4CC`, the GI50 in experiment [1], in experiment [3], in experiment [4] and in experiment [5] was over 20 µM in each case. In experiment [2], the RatioGI50 is over 20.
With `C=C1[C@H]2C[C@@]3([C@@H]1OC(C)=O)[C@@H](C[C@@H]2OC(=O)c1ccccc1)[C@@]12C4[C@@H]3C[C@@H]1[C@@](C)(CC[C@@H]2O)CN4CC`, the GI50 in experiment [1], in experiment [3], in experiment [4] and in experiment [5] was over 20 µM each time. Besides, in experiment [2], the RatioGI50 was over 20.
Consider `C=C1[C@H]2C[C@@]3([C@@H]1OC(=O)c1ccccc1)[C@@H](C[C@@H]2OC(=O)c1ccccc1)[C@@]12C4[C@@H]3C[C@@H]1[C@@](C)(CC[C@@H]2OC(=O)c1ccccc1)CN4CC`, for which the GI50 in experiment [1], in experiment [3], in experiment [4] and in experiment [5] was over 20 µM in each case. Besides, the RatioGI50 in experiment [2] is over 20.
As for `C=C1[C@H]2C[C@@]3([C@@H]1OC(=O)c1ccccc1)[C@@H](C[C@@H]2OC(=O)c1ccccc1)[C@@]12C4[C@@H]3C[C@@H]1[C@@](C)(CC[C@@H]2O)CN4CC`, the GI50 in experiment [1], in experiment [3], in experiment [4] and in experiment [5] was over 20 µM in each case. Besides, the RatioGI50 in experiment [2] is over 20.
As to `C=C1[C@H]2C[C@@]3(C4C[C@@H]5C6(C)CCC7O[C@H]6N(CC)C4C75[C@@H]3C[C@@H]2O)[C@@H]1O`, the GI50 in experiment [1], in experiment [3], in experiment [4] and in experiment [5] was over 20 µM throughout. For the same compound, the RatioGI50 in experiment [2] is over 20.
Turning to `C=C1[C@H]2C[C@@]3(C4C[C@@H]5C6(C)CCC7O[C@H]6N(CC)C4C75[C@@H]3C[C@@H]2OC(C)=O)[C@@H]1OC(C)=O`, the GI50 in experiment [1], in experiment [3], in experiment [4] and in experiment [5] was over 20 µM in each case. For the same compound, the RatioGI50 in experiment [2] is recorded as over 20.
As for `C=C1[C@H]2C[C@@H]3C4N5C[C@]6(C)CCC[C@@]47[C@@H]6[C@@H]5C[C@]3([C@@H]1OC(C)=O)[C@H]7[C@H]2O`, the GI50 in experiment [1], in experiment [3], in experiment [4] and in experiment [5] was over 20 µM in each case. In addition, in experiment [2], the RatioGI50 is reported as over 20.
Take `C=C1[C@H]2C[C@@H]3C4N5C[C@]6(C)CCC[C@@]47[C@@H]6[C@@H]5C[C@]3([C@@H]1OC(C)=O)[C@H]7[C@H]2OC(C)=O`: the GI50 in experiment [1], in experiment [3], in experiment [4] and in experiment [5] was over 20 µM each time. For the same compound, the RatioGI50 in experiment [2] is over 20.
Turning to `C=C1[C@H]2C[C@@H]3C4N5C[C@]6(C)CCC[C@@]47[C@@H]6[C@@H]5C[C@]3([C@@H]1O)[C@H]7[C@H]2OC(=O)c1ccccc1`, the GI50 in experiment [1], in experiment [3], in experiment [4] and in experiment [5] was over 20 µM throughout. Besides, the RatioGI50 in experiment [2] is over 20.
In the case of `C=C1[C@H]2C[C@@H]3C4N5C[C@]6(C)CCC[C@@]47[C@@H]6[C@@H]5C[C@]3([C@@H]1OC(=O)c1ccccc1)[C@H]7[C@H]2O`, the GI50 in experiment [1], in experiment [3], in experiment [4] and in experiment [5] was over 20 µM each time. Further, in experiment [2], the RatioGI50 was over 20.
As for `C=C1[C@H]2C[C@@H]3C4N5C[C@]6(C)CCC[C@@]47[C@@H]6[C@@H]5C[C@]3([C@@H]1OC(=O)c1ccccc1)[C@H]7[C@H]2OC(=O)c1ccccc1`, the GI50 in experiment [1] is 8.4 µM; in experiment [3], 7.5 µM; in experiment [4], 9.3 µM; in experiment [5], 6 µM. Also, the RatioGI50 in experiment [2] turned out to be 0.8.
In the same order, the values of `C=C1[C@H]2C[C@@H]3C4N5C[C@]6(C)CCC[C@@]47[C@@H]6[C@@H]5C[C@]3([C@@H]1O)[C@H]7[C@H]2OC(=O)c1ccc(OC)cc1` are over 20 µM, over 20 µM, over 20 µM, over 20 µM and over 20.
The matching figures for `C=C1[C@@H](O)[C@]23C[C@@H]1[C@@H](OC(=O)c1ccc(OC)c(OC)c1)C[C@H]2[C@@]12C4C3C[C@@H]1[C@@](C)(CC[C@H]2O)CN4CC`: over 20 µM, over 20 µM, over 20 µM, over 20 µM and over 20.
The matching figures for `C=C1[C@@H](OC(C)=O)[C@]23C[C@@H]1[C@@H](OC(C)=O)C[C@H]2[C@@]12C4C3C[C@@H]1[C@@](C)(CC[C@H]2OC(C)=O)CN4CC`: over 20 µM, over 20 µM, over 20 µM, over 20 µM and over 20.
